# Data as given in ChEMBL document CHEMBL1124591, “Polyfluoro 1,3-diketones as systemic insecticides” (1989).
# Key:
# Assay type in all cases: functional
# [1] = system: Calliphoridae; experiment: In vitro insecticidal activity in bovine serum against Blowfly larvae
# Method in brief: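 In vitro bait: ~50 first-instar blowflies placed on dental wick saturated with compound in bovine serum, in loosely plugged tube, 27 °C, 55% RH, under fluorescent light, 24 h.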
# [2] = system: Stomoxys calcitrans; experiment: In vitro insecticidal activity in bovine serum against adult stable fly
# Method in brief: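 Twenty chilled 5-day-old hungry adult Stomoxys calcitrans in covered petri dish exposed to compound in bovine serum on saturated dental wick, incubated 24 or 48 h.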
# [3] = system: Stomoxys calcitrans; experiment: In vitro insecticidal activity against adult stable fly in serum collected from calves administered with 0.50 mg/kg; conditions: dose 0.5 mg/kg
# [4] = system: Stomoxys calcitrans; experiment: Mortality percentage on day 6 in Adult stable flies after their exposure to sera for 48 hours, from the cattle, administered with the compound at 5 mg/kg
# Method in brief: (§1)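 Calves given single intraruminal 5 mg/kg in 5 mL PEG-200, with vehicle and untreated controls; serum collected daily and fed on saturated dental wick to adult stable flies (20/dish) or ~50 first-instar blowflies; % mortality read after 48 h exposure.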
# [5] = system: Calliphoridae; experiment: In vivo insecticidal activity against Larval blowfly from calves administered with 0.50 mg/kg; conditions: dose 0.5 mg/kg
# Method in brief: (§2)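 Calves dosed daily intraruminally through implanted rumen tube with diketone in 5 mL PEG-200 (vehicle and untreated controls). Daily serum fed on saturated dental wick to ~50 first-instar blowflies, 27 °C, 55% RH; mortality after 48 h (24 h where noted); day of onset of ≥50% mortality recorded.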
# [6] = system: Calliphoridae; experiment: Mortality percentage on day 6 in Blowfly larvae after their exposure to sera for 24 hours, from the cattle administered with the compound at 5 mg/kg
# Method in brief: (§3)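 Calves given single intraruminal 5 mg/kg in 5 mL PEG-200 (two treated, one vehicle, one untreated). Blood taken pre-dose, 2, 5, 24 h, then daily; serum on saturated dental wick fed to adult stable flies (20/dish) or ~50 first-instar blowflies (27 °C, 55% RH); % mortality after 24 h exposure.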
# [7] = system: Calliphoridae; experiment: Mortality percentage on day 6 in Blowfly larvae after their exposure to sera for 48 hours, from the cattle administered with the compound at 5 mg/kg; method in brief: as §1
# [8] = system: Stomoxys calcitrans; experiment: Mortality percentage on 1 day in Adult stable flies after their exposure to sera for 24 hours, from the cattle, administered with the compound at 5 mg/kg; method in brief: as §3
# [9] = system: Calliphoridae; experiment: Mortality percentage on day 5 in Blowfly larvae after their exposure to sera for 48 hours, from the cattle administered with the compound at 5 mg/kg; method in brief: as §1
# [10] = system: Stomoxys calcitrans; experiment: Mortality percentage on day 3 in Adult stable flies after their exposure to sera for 24 hours, from the cattle, administered with the compound at 5 mg/kg; method in brief: as §3
# [11] = system: Stomoxys calcitrans; experiment: In vitro insecticidal activity against adult stable fly in serum collected from calves administered with 0.75 mg/kg
# [12] = system: Calliphoridae; experiment: In vivo insecticidal activity against Larval blowfly from calves administered with 1.0 mg/kg; method in brief: as §2
# [13] = system: Calliphoridae; experiment: Mortality percentage on day 4 in Blowfly larvae after their exposure to sera for 24 hours, from the cattle administered with the compound at 5 mg/kg; method in brief: as §3
# [14] = system: Calliphoridae; experiment: Mortality percentage on day 3 in Blowfly larvae after their exposure to sera for 24 hours, from the cattle administered with the compound at 5 mg/kg; method in brief: as §3
# [15] = system: Stomoxys calcitrans; experiment: In vitro insecticidal activity against adult stable fly in serum collected from calves administered with 1.50 mg/kg; conditions: dose 1.5 mg/kg
# [16] = system: Stomoxys calcitrans; experiment: In vivo insecticidal activity against adult stable fly in serum collected from calves administered with 0.50 mg/kg; conditions: dose 0.5 mg/kg
# [17] = system: Calliphoridae; experiment: Mortality percentage on day 2 in Blowfly larvae after their exposure to sera for 24 hours, from the cattle administered with the compound at 5 mg/kg; method in brief: as §3
# [18] = system: Stomoxys calcitrans; experiment: Mortality percentage on day 5 in Adult stable flies after their exposure to sera for 24 hours, from the cattle, administered with the compound at 5 mg/kg; method in brief: as §3
# [19] = system: Calliphoridae; experiment: In vivo insecticidal activity against Larval blowfly from calves administered with 0.75 mg/kg; method in brief: as §2
# [20] = system: Stomoxys calcitrans; experiment: Mortality percentage after on day 2 in Adult stable flies after their exposure to sera for 24 hours, from the cattle, administered with the compound at 5 mg/kg; method in brief: as §3
# [21] = system: Calliphoridae; experiment: Mortality percentage on day 3 in Blowfly larvae after their exposure to sera for 48 hours, from the cattle administered with the compound at 5 mg/kg; method in brief: as §1
# [22] = system: Calliphoridae; experiment: Mortality percentage on day 0 in Blowfly larvae after their exposure to sera for 24 hours, from the cattle administered with the compound at 5 mg/kg; method in brief: as §3
# [23] = system: Calliphoridae; experiment: Mortality percentage on day 5 in Blowfly larvae after their exposure to sera for 24 hours, from the cattle administered with the compound at 5 mg/kg; method in brief: as §3
# [24] = system: Stomoxys calcitrans; experiment: Mortality percentage on day 7 in Adult stable flies after their exposure to sera for 24 hours, from the cattle, administered with the compound at 5 mg/kg; method in brief: as §3
# [25] = system: Calliphoridae; experiment: Mortality percentage on day 4 in Blowfly larvae after their exposure to sera for 48 hours, from the cattle administered with the compound at 5 mg/kg; method in brief: as §1
# [26] = system: Stomoxys calcitrans; experiment: In vivo insecticidal activity against adult stable fly in serum collected from calves administered with 0.75 mg/kg
# [27] = system: Stomoxys calcitrans; experiment: In vivo insecticidal activity against adult stable fly in serum collected from calves administered with 1.0 mg/kg
# [28] = system: Stomoxys calcitrans; experiment: In vitro insecticidal activity against adult stable fly in serum collected from calves administered with 1 mg/kg
# [29] = system: Stomoxys calcitrans; experiment: Mortality percentage on day 5 in Adult stable flies after their exposure to sera for 48 hours, from the cattle, administered with the compound at 5 mg/kg; method in brief: as §1
# [30] = system: Calliphoridae; experiment: Mortality percentage on day 7 in Blowfly larvae after their exposure to sera for 24 hours, from the cattle administered with the compound at 5 mg/kg; method in brief: as §3
# [31] = system: Stomoxys calcitrans; experiment: Mortality percentage on day 3 in Adult stable flies after their exposure to sera for 48 hours, from the cattle, administered with the compound at 5 mg/kg; method in brief: as §1
# [32] = system: Calliphoridae; experiment: Mortality percentage on day 1 in Blowfly larvae after their exposure to sera for 24 hours, from the cattle administered with the compound at 5 mg/kg; method in brief: as §3
# [33] = system: Stomoxys calcitrans; experiment: Mortality percentage on 0 day in Adult stable flies after their exposure to sera for 24 hours, from the cattle, administered with the compound at 5 mg/kg; method in brief: as §3
# [34] = system: Stomoxys calcitrans; experiment: Mortality percentage on day 6 in Adult stable flies after their exposure to sera for 24 hours, from the cattle, administered with the compound at 5 mg/kg; method in brief: as §3
# [35] = system: Calliphoridae; experiment: In vivo insecticidal activity against Larval blowfly from calves administered with 1.50 mg/kg; conditions: dose 1.5 mg/kg; method in brief: as §2
# [36] = system: Stomoxys calcitrans; experiment: In vivo insecticidal activity against adult stable fly in serum collected from calves administered with 1.50 mg/kg; conditions: dose 1.5 mg/kg
# [37] = system: Stomoxys calcitrans; experiment: In vivo insecticidal activity against adult stable fly in serum collected from calves administered with 1 mg/kg
# [38] = system: Calliphoridae; experiment: In vivo insecticidal activity against Larval blowfly from calves administered with 0.20 mg/kg; conditions: dose 0.2 mg/kg; method in brief: as §2
# [39] = system: Stomoxys calcitrans; experiment: In vitro insecticidal activity against adult stable fly in serum collected from calves administered with 1.00 mg/kg
# [40] = system: Stomoxys calcitrans; experiment: In vitro insecticidal activity against adult stable fly in serum collected from calves administered with 0.35 mg/kg
structure (smiles),measurement,setting,value
O=C(/C=C(\[O-])c1ccc(F)c(F)c1)C(F)(F)C(F)(F)C(F)(F)F.[Na+],Lowest effective concentration,[1],30 p.p.m.
same,Lowest effective concentration,[2],25 p.p.m.
O=C(/C=C(\[O-])c1cc(Cl)cc(Cl)c1)C(F)(F)C(F)(F)F.[Na+],Activity,[3],6 day of onset
same,mortality at 5 mg/kg,[4],30%
same,Activity,[5],6 day of onset
same,mortality at 5 mg/kg,[6],0%
same,mortality at 5 mg/kg,[7],0%
same,mortality at 5 mg/kg,[8],20%
same,mortality at 5 mg/kg,[9],0%
same,mortality at 5 mg/kg,[10],45%
same,Activity,[11],4 day of onset
same,Activity,[12],5 day of onset
same,mortality at 5 mg/kg,[13],0%
same,mortality at 5 mg/kg,[14],0%
same,Activity,[15],2 day of onset
same,Activity,[16],6 day of onset
same,mortality at 5 mg/kg,[17],0%
same,Lowest effective concentration,[1],40 p.p.m.
same,mortality at 5 mg/kg,[18],0%
same,Activity,[19],4 day of onset
same,mortality at 5 mg/kg,[20],55%
same,mortality at 5 mg/kg,[21],100%
same,mortality at 5 mg/kg,[22],0%
same,mortality at 5 mg/kg,[23],0%
same,Lowest effective concentration,[2],20 p.p.m.
same,mortality at 5 mg/kg,[24],10%
same,mortality at 5 mg/kg,[25],50%
same,Activity,[26],4 day of onset
same,Activity,[27],3 day of onset
same,Activity,[28],3 day of onset
same,mortality at 5 mg/kg,[29],80%
same,mortality at 5 mg/kg,[30],0%
same,mortality at 5 mg/kg,[31],100%
same,mortality at 5 mg/kg,[32],0%
same,mortality at 5 mg/kg,[33],0%
same,mortality at 5 mg/kg,[34],0%
same,Activity,[35],2 day of onset
same,Activity,[36],2 day of onset
O=C(/C=C(\[O-])c1cc(Br)cc(Br)c1)C(F)(F)C(F)(F)C(F)(F)F.[Na+],Lowest effective concentration,[1],25 p.p.m.
same,Lowest effective concentration,[2],25 p.p.m.
O=C(/C=C(\[O-])c1ccc(C(F)(F)F)cc1)C(F)(F)C(F)(F)C(F)(F)F.[Na+],Lowest effective concentration,[1],35 p.p.m.
same,Lowest effective concentration,[2],30 p.p.m.
O=C(/C=C(\[O-])c1cccc(C(F)(F)F)c1)C(F)(F)C(F)(F)C(F)(F)F.[Na+],Lowest effective concentration,[1],40 p.p.m.
same,Lowest effective concentration,[2],35 p.p.m.
O=C(/C=C(\[O-])c1cc(Cl)cc(Cl)c1)C(F)(F)C(F)(F)C(F)(F)F.[Na+],Activity,[3],4 day of onset
same,Activity,[5],8 day of onset
same,Activity,[16],4 day of onset
same,Lowest effective concentration,[1],15 p.p.m.
same,Activity,[37],3 day of onset
same,Activity,[38],5 day of onset
same,Activity,[39],3 day of onset
same,Lowest effective concentration,[2],25 p.p.m.
same,Activity,[40],9 day of onset
O=C(/C=C(\[O-])c1cc(Cl)cc(Cl)c1)C(F)(F)C(F)F.[Na+],Lowest effective concentration,[1],25 p.p.m.
same,Activity,[39],5 day of onset
same,Lowest effective concentration,[2],20 p.p.m.
O=C(/C=C(\[O-])c1cc(Cl)cc(Cl)c1)C(F)(F)F.[Na+],Lowest effective concentration,[1],20 p.p.m.
same,Lowest effective concentration,[2],25 p.p.m.
Cc1c(COC(=O)C2C(/C=C(\Cl)C(F)(F)F)C2(C)C)cccc1-c1ccccc1 (stereo not drawn),Lowest effective concentration,[1],5 p.p.m.
same,Lowest effective concentration,[2],25 p.p.m.
O=C(/C=C(\[O-])c1ccc(Cl)cc1)C(F)(F)C(F)(F)C(F)(F)F.[Na+],Lowest effective concentration,[1],50 p.p.m.
same,Lowest effective concentration,[2],25 p.p.m.
O=C(/C=C(\[O-])c1ccc(Cl)c(Cl)c1)C(F)(F)C(F)(F)C(F)(F)F.[Na+],Lowest effective concentration,[1],30 p.p.m.
same,Lowest effective concentration,[2],25 p.p.m.
CC[C@H](C)[C@H]1O[C@]2(C=C[C@@H]1C)C[C@@H]1C[C@@H](C/C=C(\C)[C@@H](O[C@H]3C[C@H](OC)[C@@H](O[C@H]4C[C@H](OC)[C@@H](O)[C@H](C)O4)[C@H](C)O3)[C@@H](C)/C=C/C=C3\CO[C@@H]4[C@H](O)C(C)=C[C@@H](C(=O)O1)[C@]34O)O2 [ABAMECTIN COMPONENT B1A],Lowest effective concentration,[1],0.5 p.p.m.
same,Lowest effective concentration,[2],10 p.p.m.
CNC(=O)Oc1cccc2c1OC(C)(C)C2 [CARBOFURAN],Lowest effective concentration,[1],5 p.p.m.
same,Lowest effective concentration,[2],1 p.p.m.
